The source made the active and inactive calls. The calls are words filed in the database; no cut-off is given here. Where only a bound is given, the exact number is not on record here.

Here are results for 41 molecules from ChEMBL document CHEMBL1157094, “Study on the constituents of Mexican propolis and their cytotoxic activity against PANC-1 human pancreatic cancer cells” (J Nat Prod, 2010).

The test system of one data set is PANC-1. In words: Induction of apoptosis in human PANC1 cells in nutrient-deprived condition assessed as membrane bleb formation at 12.5 uM after 24 hrs by phase-contrast microscopy. The data set is classed as functional, cell-based.
Details: not given
The method, boiled down: (§1)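 PANC-1 cells were seeded at 2 × 10^4 per well and grown 24 h in DMEM at 37 °C under 5% CO2/95% air. They were then washed with PBS and switched to nutrient-deprived medium (NDM) containing test compound. After 24 h exposure at 12.5 µM, morphology was photographed under a phase-contrast microscope at 200× magnification.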
For the molecule `C=C[C@H](c1ccc(O)c(OC)c1)c1c(O)cc(O)c2c(=O)c(O)c(-c3ccccc3)oc12`, the result was Active.

Another data set concerns PANC-1. In words: Cytotoxicity against human PANC1 cells in nutrient-deprived condition assessed as preferential cell death after 24 hrs by WST-8 assay.
Details: not given
On the technique in general: Tetrazolium dyes change colour on reduction, which living cells bring about.
Consider `COc1ccc(/C=C/C(=O)OC/C=C/c2ccccc2)cc1OC`, for which the PC50 came to 98.9 µM.

For `O=C(O)/C=C/c1ccc(O)cc1` [COUMARIC ACID], the PC50 worked out at 77 µM.

With `CC(=O)OC(COC(=O)/C=C/c1ccc(O)cc1)COC(=O)/C=C/c1ccc(O)cc1`, the PC50 was 38.8 µM.

Regarding `COc1cc(-c2oc3cc(O)cc(O)c3c(=O)c2OC)ccc1O` [3,3'-O-DIMETHYLQUERCETIN], the PC50 is 59.8 µM.

`COc1cc(O)c2c(c1)O[C@H](c1ccccc1)[C@@H](O)C2=O`: the PC50 turned out to be 74.2 µM.

Turning to `COc1cc(/C=C/C(=O)OCC(COC(=O)/C=C/c2ccc(O)c(OC)c2)OC(C)=O)ccc1O`, the PC50 came to 25.8 µM.

In the case of `COc1cc(O)c2c(c1)O[C@H](c1ccccc1)CC2=O` [PINOSTROBIN], the PC50 was above 100 µM.

Turning to `COc1cc(/C=C/C(=O)O)ccc1O` [FERULATE], the PC50 was determined as 66.6 µM.

As for `COc1cc(O)c2c(c1)O[C@H](c1ccccc1)[C@@H](OC(C)=O)C2=O`, the PC50 is 75.3 µM.

For the molecule `CC(=O)OC(COC(=O)/C=C/c1ccc(O)cc1)COC(=O)/C=C/c1ccc(O)c(O)c1` (stereo not given), the PC50 was found to be 17.4 µM.

As to `CC(=O)OCC(O)COC(=O)/C=C/c1ccc(O)cc1` (stereo not given), the PC50 was above 100 µM.

For the molecule `O=c1cc(-c2ccc(O)cc2)oc2cc(O)cc(O)c12` [APIGENIN], the PC50 came out at 89.5 µM.

Regarding `COc1ccc(/C=C/C(=O)O)cc1OC` [O,O'-DIMETHYLCAFFEIC ACID], the PC50 was above 100 µM.

For `O=C(/C=C/c1ccc(O)cc1)OC/C=C/c1ccccc1`, the PC50 was found to be 38.2 µM.

For `C=C[C@H](c1ccc(O)c(OC)c1)c1c(O)cc(O)c2c(=O)c(O)c(-c3ccccc3)oc12`, the PC50 was determined as 4.6 µM.

Turning to `CC(=O)O[C@H]1C(=O)c2c(O)cc(O)cc2O[C@@H]1c1ccccc1`, the PC50 came out at 36.6 µM.

As to `O=C(O)/C=C/c1ccccc1` [CINNAMIC ACID], the PC50 was above 100 µM.

On to `COc1cc(/C=C/C(=O)OCc2ccccc2)ccc1O` [BENZYL FERULATE], for which the PC50 was 17 µM.

Regarding `COc1cc(/C=C/C(=O)OCC(COC(=O)/C=C/c2ccc(O)cc2)OC(C)=O)ccc1O` (stereo not given), the PC50 came to 32.7 µM.

Take `O=C(O)c1ccccc1` [BENZOIC ACID]: the PC50 was above 100 µM.

For the molecule `COc1ccc(/C=C/C(=O)OCc2ccccc2)cc1OC`, the PC50 came to 58.8 µM.

As to `O=C(O)/C=C/C=C/c1ccccc1` [JUAREZIC ACID], the PC50 was above 100 µM.

Take `CC(C)C(=O)O[C@H]1C(=O)c2c(O)cc(O)cc2O[C@@H]1c1ccccc1`: the PC50 amounted to 19.8 µM.

For `CCC(=O)O[C@H]1C(=O)c2c(O)cc(O)cc2O[C@@H]1c1ccccc1`, the PC50 turned out to be 18.2 µM.

Turning to `COc1cc(C=O)ccc1O` [VANILLIN], the PC50 was above 100 µM.

Regarding `O=C(/C=C/c1ccc(O)cc1)OCc1ccccc1`, the PC50 was determined as 23.8 µM.

For the molecule `COc1cc(O)cc2c1C(=O)[C@H](O)[C@@H](c1ccccc1)O2`, the PC50 was above 100 µM.

For the molecule `O=C(OC/C=C/c1ccccc1)c1ccccc1`, the PC50 was above 100 µM.

As for `O=C1C[C@@H](c2ccccc2)Oc2cc(O)cc(O)c21` [PINOCEMBRIN], the PC50 is 46.5 µM.

In the case of `O=C(/C=C/c1ccccc1)OCc1ccccc1` [BENZYL CINNAMATE], the PC50 is above 100 µM.

As to `COc1cc(O)c2c(=O)c(O)c(-c3ccccc3)oc2c1` [IZALPININ], the PC50 was above 100 µM.

Take `COc1cc(O)c2c(=O)cc(-c3ccccc3)oc2c1` [TECHTOCHRYSIN]: the PC50 is above 100 µM.

`C=C[C@H](c1ccc(O)c(OC)c1)c1c(O)cc(O)c2c(=O)cc(-c3ccccc3)oc12`: the PC50 came to 12.7 µM.

As to `O=C1C[C@@H](c2ccc(O)cc2)Oc2cc(O)cc(O)c21` [NARINGENIN], the PC50 is above 100 µM.

As for `O=c1c(O)c(-c2ccccc2)oc2cc(O)cc(O)c12` [GALANGIN], the PC50 was 22.1 µM.

For the molecule `COc1ccc(/C=C/C(=O)OC/C=C/c2ccccc2)cc1O`, the PC50 worked out at 31.7 µM.

`O=c1cc(-c2ccccc2)oc2cc(O)cc(O)c12` [CHRYSIN]: the PC50 amounted to 88.7 µM.

In the case of `O=C(/C=C/c1ccccc1)OC/C=C/c1ccccc1`, the PC50 is above 100 µM.

With `CC(C)CC(=O)O[C@H]1C(=O)c2c(O)cc(O)cc2O[C@@H]1c1ccccc1`, the PC50 amounted to 17.5 µM.

For the molecule `CCC(C)C(=O)O[C@H]1C(=O)c2c(O)cc(OC)cc2O[C@@H]1c1ccccc1` (stereo not given in full), the PC50 is 44.8 µM.

With `COc1c(-c2ccc(O)cc2)oc2cc(O)ccc2c1=O`, the PC50 is above 100 µM.

The next data set concerns PANC-1. In words: Induction of apoptosis in human PANC1 cells in nutrient-deprived condition assessed as nuclear fragmentation at 12.5 uM after 24 hrs by phase-contrast microscopy. The class given is functional, cell-based.
Details: not given
Put shortly: as §1
With `C=C[C@H](c1ccc(O)c(OC)c1)c1c(O)cc(O)c2c(=O)c(O)c(-c3ccccc3)oc12`, the outcome was Active.

Tested on in the next data set: not listed separately
As to the kind of experiment: Cytotoxicity against human TIG3 cells after 24 hrs by WST-8 assay. Conditions: tig-3, 24 h.
For `C=C[C@H](c1ccc(O)c(OC)c1)c1c(O)cc(O)c2c(=O)c(O)c(-c3ccccc3)oc12`, the Activity entry is listed as “Non-toxic”.

For a further data set, the system named is PANC-1. In words: Induction of apoptosis in human PANC1 cells in nutrient-deprived condition assessed as nuclear condensation at 12.5 uM after 24 hrs by phase-contrast microscopy. The data set is classed as functional, cell-based.
Details: not given
Put shortly: as §1
As to `C=C[C@H](c1ccc(O)c(OC)c1)c1c(O)cc(O)c2c(=O)c(O)c(-c3ccccc3)oc12`, the outcome was Active.
